# Laboratory results from ChEMBL document CHEMBL3407380, “Structure-based design of phthalimide derivatives as potential cyclooxygenase-2 (COX-2) inhibitors: anti-inflammatory and analgesic activities” (Eur J Med Chem, 2015).
# Tests used:
# [1] = target: T1, Prostaglandin G/H synthase 1 (Ovis aries, UniProt P05979); experiment: Inhibition of ovine COX1 assessed as inhibition of PGF2alpha production from PGH2 preincubated for 5 mins before arachidonic acid addition measured after 2 mins by enzyme immunoassay
# T1 sequence (P05979 whole entry): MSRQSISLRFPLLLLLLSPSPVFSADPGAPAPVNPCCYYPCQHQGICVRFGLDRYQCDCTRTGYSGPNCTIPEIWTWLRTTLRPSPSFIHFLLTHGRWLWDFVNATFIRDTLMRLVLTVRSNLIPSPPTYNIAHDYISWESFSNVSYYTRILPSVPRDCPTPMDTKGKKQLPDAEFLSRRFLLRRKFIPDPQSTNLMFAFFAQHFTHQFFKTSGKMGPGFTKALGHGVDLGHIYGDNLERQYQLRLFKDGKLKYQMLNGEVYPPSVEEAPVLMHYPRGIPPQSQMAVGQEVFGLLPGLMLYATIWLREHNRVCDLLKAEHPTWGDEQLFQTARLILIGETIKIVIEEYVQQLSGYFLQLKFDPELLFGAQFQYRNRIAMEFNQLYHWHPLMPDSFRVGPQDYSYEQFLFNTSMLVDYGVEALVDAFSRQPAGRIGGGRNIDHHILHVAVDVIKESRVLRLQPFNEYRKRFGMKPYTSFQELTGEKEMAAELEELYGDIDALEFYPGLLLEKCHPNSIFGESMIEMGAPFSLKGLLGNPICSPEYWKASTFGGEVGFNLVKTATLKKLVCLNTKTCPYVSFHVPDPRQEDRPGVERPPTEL
# How it was run: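 Ovine COX-1 from a COX-1/COX-2 inhibitor screening kit, in 0.1 M Tris-HCl pH 8.0. Enzyme was incubated with inhibitor for 5 min at 37 °C. Arachidonic acid (100 µM solution) was then added, and the reaction was stopped with 1 M HCl after 2 min. Prostaglandins were quantified by competitive acetylcholinesterase-tracer EIA read at 410 nm.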
# Mus musculus = experiment: Analgesic activity in ip dosed albino Swiss mouse assessed as licking or blowing latency time measured 60 mins post dose by hot plate method; type: functional; conditions: 1 h
# Rattus norvegicus = experiment: Antiinflammatory activity in ip dosed Sprague-Dawley rat assessed as inhibition of carrageenan-induced paw edema measured 2 hrs post dose by displacement plethysmometer analysis; type: functional
Compound,IC50 [1] [µM],ED50 (Mus musculus) [mg/kg],ED50 (Rattus norvegicus) [mg/kg]
COc1ccc(CN2C(=O)CCC2=O)cc1,> 100,–,–
Cc1ccc(-c2cc(C(F)(F)F)nn2-c2ccc(S(N)(=O)=O)cc2)cc1 [CELECOXIB],–,71,–
COc1ccc(CN2C(=O)c3cc(Cl)c(Cl)cc3C2=O)cc1,131,51.2,75
COc1ccc(CN2C(=O)c3nccnc3C2=O)cc1,117,106,159
COc1ccc(CN2C(=O)c3c(Cl)c(Cl)c(Cl)c(Cl)c3C2=O)cc1,> 100,52.9,103
COc1ccc(CN2C(=O)c3ccc(C(C)(C)C)cc3C2=O)cc1,> 100,96.1,137
COc1cc(CN2C(=O)c3ccc(C)cc3C2=O)cc(OC)c1OC,> 100,–,130
COc1ccc(CN2C(=O)c3ccccc3C2=O)cc1,110,107,162
COc1ccc(CN2C(=O)c3cccc4cccc(c34)C2=O)cc1,> 100,119,129
O=C1c2ccc([N+](=O)[O-])cc2C(=O)N1Cc1ccc(F)cc1,> 100,35,127
O=C1c2cc(Cl)c(Cl)cc2C(=O)N1Cc1ccc(F)cc1,> 100,–,–
O=C1c2nccnc2C(=O)N1Cc1ccc(F)cc1,> 100,–,–
COc1ccc(CN2C(=O)c3ccc([N+](=O)[O-])cc3C2=O)cc1,119,17,68
COc1cc(CN2C(=O)c3cccc4cccc(c34)C2=O)cc(OC)c1OC,> 100,88,115
O=C1c2c(Cl)c(Cl)c(Cl)c(Cl)c2C(=O)N1Cc1ccc(F)cc1,> 100,–,–
COc1cc(CN2C(=O)C3CC=CCC3C2=O)cc(OC)c1OC (configuration not stated),> 100,125,171

Compound,IC50 [1] [µM],ED50 (Mus musculus) [mg/kg],ED50 (Rattus norvegicus) [mg/kg]
CC(C)(C)c1ccc2c(c1)C(=O)N(Cc1ccc(F)cc1)C2=O,> 100,–,–
Cc1ccc2c(c1)C(=O)N(Cc1ccc(F)cc1)C2=O,> 100,97,172
COc1ccc(CN2C(=O)C3CC=CCC3C2=O)cc1 (configuration not stated),> 100,–,–
COc1cc(CN2C(=O)c3ccc([N+](=O)[O-])cc3C2=O)cc(OC)c1OC,120,27.6,54
O=C1c2ccccc2C(=O)N1Cc1ccc(F)cc1,116,90,170
COc1ccc(CN2C(=O)c3ccc(C)cc3C2=O)cc1,> 100,80.5,153
COc1cc(CN2C(=O)c3c(Cl)c(Cl)c(Cl)c(Cl)c3C2=O)cc(OC)c1OC,> 100,54.7,144
O=C1C2CC=CCC2C(=O)N1Cc1ccc(F)cc1 (configuration not stated),> 100,–,–
O=C1CCC(=O)N1Cc1ccc(F)cc1,> 100,–,–
COc1cc(CN2C(=O)c3ccc(C(C)(C)C)cc3C2=O)cc(OC)c1OC,> 100,79.3,147
COc1cc(CN2C(=O)c3cc(Cl)c(Cl)cc3C2=O)cc(OC)c1OC,120,57.4,67
COc1cc(CN2C(=O)c3ccccc3C2=O)cc(OC)c1OC,> 100,110,149
COc1cc(CN2C(=O)c3nccnc3C2=O)cc(OC)c1OC,> 100,40.5,119
O=C1c2cccc3cccc(c23)C(=O)N1Cc1ccc(F)cc1,> 100,–,–
COc1cc(CN2C(=O)CCC2=O)cc(OC)c1OC,> 100,95,180
